Results as given in the RNAGym collection of RNA variant scans (doi:10.1126/science.aae0568).
Variants at the floor of the assay were thinned out.

B1: tRNA (parent)
chain: GUUCCGUUGGCGUAAUGGUAACGCGUCUCCCUCCUAAGGAGAAGACUGCGGGUUCGAGUCCCGUACGGAACG

Variants of: B1
Experiment: yeast fitness relative to wild type (ratio to wild type); higher = fitter; tRNA-Arg(CCU), competitive growth, 37 C, YPD
Summary of the method: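 Genotype frequency changes were the basis for Darwinian fitness relative to wild type. The frequencies came from 100-nucleotide paired-end sequencing of gene amplicons from the start population and each end population of pooled yeast strains with tRNA-Arg(CCU) gene variants at the native locus. Competition ran in YPD at 37°C for 24 hours in six replicates, genotypes needed ≥ 100 starting reads, and estimates < 0.5 were set to 0.5.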

Variant | yeast fitness
C11U G56A C62A | 0.567
C11U G56A C62G | ≤ 0.5
G12A C33G A36C G44A | ≤ 0.5
C11U U28G | 0.792
G12A A15C | 0.773
G12A G48C | 0.754
G12C G18C U35A G39A U53A | ≤ 0.5
G12C U26A G48A G56C | ≤ 0.5
U13A A15C C33G C49U A69C | ≤ 0.5
U13A A15C U54G C66G G67C | ≤ 0.5
G12C G38A | 0.687
G12A A57C C66G | ≤ 0.5
U13A A42U G63A | 0.699
U13A A21C A42G | 0.502
G12A G41C A45C G68A | ≤ 0.5
C11U U19C C27G | 0.66
G12C C33U A42C | ≤ 0.5
G12C G58A C62U A69C | 0.699
C11U U32A A70C | 0.614
G12A U13C C49U | 0.674
G12C C24U | 0.651

Variant | yeast fitness
C11U G58C C61U | 0.65
G12C G17C | 0.637
G12A C27A C30G | 0.626
G12C U32G C33G G68C | ≤ 0.5
C11U U26C C61G A65C | ≤ 0.5
C11U U13G U19A C22G G25A A65C | ≤ 0.5
C11U U28G C30A | ≤ 0.5
C11U U54C C61U | ≤ 0.5
G12C A20U C33U C66U | ≤ 0.5
C11U U16C G23A A36C | ≤ 0.5
G12C A20C C31G A65G | 0.527
G12C C27A G56C | 0.702
G12A C27A G67C | 0.548
G12A A20C C49G | 0.539
G12A U32G U35A G38C G51C C66U | ≤ 0.5
G12A C24U C27A A70U | ≤ 0.5
C11U G52A C60A | 0.593
U13A A15G C66U | 0.644
G12A C27A C29U A36G | ≤ 0.5
G12A G23A U35G A36G C62U A69G | ≤ 0.5
G12A A43G A69U | 0.803

Variant | yeast fitness
G12C C31U A65C A69U | ≤ 0.5
G12A C22A C29U A69U | ≤ 0.5
G12A C24G G68A | ≤ 0.5
G12A U19C | 0.982
G12U A57C | ≤ 0.5
G12A A21C U59A G67A | ≤ 0.5
C11U U19A C29G | 0.704
G12A A43U A45C G67C | 0.542
G12A U13A A37G A40G U59A | ≤ 0.5
G12C A20C C31G | 0.596
G12C U59A A69C | ≤ 0.5
G12C A20G C46G | 0.548
G12A A14U C30U | ≤ 0.5
G12C U32G C33G U47C A57C | ≤ 0.5
G12A G48C U54C | 0.567
G12C A43G C61U | ≤ 0.5
G12C G63C | 0.699
G12A U28G C33G | ≤ 0.5
G12A U19C G23C G67C | ≤ 0.5
G12C C60U A70C | ≤ 0.5
G12C C27G G56C | ≤ 0.5

Variant | yeast fitness
G12A U28G C30G C49U U64C | ≤ 0.5
U13A A14U C22G A37G G41A | ≤ 0.5
G12A A40U G52C C60G | ≤ 0.5
G12C A42G A70U | 0.592
G12A U35C G41A G51C | ≤ 0.5
G12A G25A C30G G58C C66A | ≤ 0.5
U13A | 0.993
G12C G17A A20U G58U | ≤ 0.5
C11U U19G | 0.962
C11U U13C C24A A43C G50C C60G A70U | 0.567
G12C C55U C61G | ≤ 0.5
U13A A14C A21C G25A C61A | ≤ 0.5
G12C U19A C27G C62A | ≤ 0.5
G12A C24G A40C A42G A43C C46U G68C A69U | ≤ 0.5
G12C C24G U35C | ≤ 0.5
G12A G41U | 0.819
G12A A20U C62U A65G | ≤ 0.5
G12C C31A A40C C62U | ≤ 0.5
G12A U47C C49A A57U | 0.53
G12A C24A A36U A65U | ≤ 0.5
G12C A15U C24A G48C C61U | ≤ 0.5
